Laboratory results reported in ChEMBL document CHEMBL1177640 (Bioorg Med Chem, 2010).
The source made the active and inactive calls. The calls are words filed in the database; no cut-off is given here.

Columns and labels:
Caco-2 [1] = test: Efflux ratio of permeability from basolateral to apical side over apical to basolateral side in human Caco-2 cells at pH 7.4; details: caco-2, pH 7.4
[2] = Inhibition of HDAC up to 40 uM
SJRH30 [3] = test: Cytotoxicity against human Rh30 cells at 5 to 20 uM after 72 hrs by Alamar blue assay; assay type: functional, cell-based
In short: (§1)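 Cells seeded 24 h ahead in 384-well plates at 1.0×10^3 (BJ) or 1.6×10^3 (Rh30) per well. Compound diluted from DMSO stock into medium and added in triplicate, then incubated 68 h at 37 °C. Alamar Blue added for a further 4 h, with fluorescence read at ex 510/em 590 nm. Viability normalized to DMSO (100%) and no-cell (0%) wells.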

BJ = test: Cytotoxicity against human BJ cells at 5 to 20 uM after 72 hrs by Alamar blue assay; assay type: cell-based
In short: as §1

Caco-2 [4] = test: Apparent permeability from basolateral to apical side of human Caco-2 cells at pH 7.4; assay type: ADME, cell-based; details: caco-2, pH 7.4
In short: (§2)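 Caco-2 cells grown 7 days on Transwell inserts in MEM with 10% FBS. Monolayers washed with HBSS/HEPES (10 mM, pH 7.4), then compound at 50 µM added to the apical or basolateral side and incubated 2 h at 37 °C. Receiver fractions quantified by UPLC/MS, triplicates. Papp = dQ/dt […].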

Caco-2 [5] = test: Apparent permeability from apical to basolateral side of human Caco-2 cells at pH 7.4; assay type: ADME, cell-based; details: caco-2, pH 7.4
In short: as §2

[6] = Permeability in buffer of pH 7.4 by PAMPA; assay type: ADME; details: for Papp: read-out: permeability
In short: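 Double-Sink PAMPA: DMSO stock diluted 200-fold into system solution buffer pH 7.4 in the donor plate, with acceptor sink buffer pH 7.4. Incubated 0.5 h at room temperature with stirring. Donor and acceptor concentrations measured by UV (230–500 nm), triplicates.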

[7] = biological target: T1, Zinc finger protein GLI1 (Homo sapiens) (UniProt P08151); test: Inhibition of human Gli1 expressed in mouse C3H10T1/2 cells assessed as inhibition of transcriptional activity at 10 to 20 uM after 24 hrs by luciferase reporter gene assay; assay type: cell-based; details: C3H 10T1/2
T1 sequence (whole entry): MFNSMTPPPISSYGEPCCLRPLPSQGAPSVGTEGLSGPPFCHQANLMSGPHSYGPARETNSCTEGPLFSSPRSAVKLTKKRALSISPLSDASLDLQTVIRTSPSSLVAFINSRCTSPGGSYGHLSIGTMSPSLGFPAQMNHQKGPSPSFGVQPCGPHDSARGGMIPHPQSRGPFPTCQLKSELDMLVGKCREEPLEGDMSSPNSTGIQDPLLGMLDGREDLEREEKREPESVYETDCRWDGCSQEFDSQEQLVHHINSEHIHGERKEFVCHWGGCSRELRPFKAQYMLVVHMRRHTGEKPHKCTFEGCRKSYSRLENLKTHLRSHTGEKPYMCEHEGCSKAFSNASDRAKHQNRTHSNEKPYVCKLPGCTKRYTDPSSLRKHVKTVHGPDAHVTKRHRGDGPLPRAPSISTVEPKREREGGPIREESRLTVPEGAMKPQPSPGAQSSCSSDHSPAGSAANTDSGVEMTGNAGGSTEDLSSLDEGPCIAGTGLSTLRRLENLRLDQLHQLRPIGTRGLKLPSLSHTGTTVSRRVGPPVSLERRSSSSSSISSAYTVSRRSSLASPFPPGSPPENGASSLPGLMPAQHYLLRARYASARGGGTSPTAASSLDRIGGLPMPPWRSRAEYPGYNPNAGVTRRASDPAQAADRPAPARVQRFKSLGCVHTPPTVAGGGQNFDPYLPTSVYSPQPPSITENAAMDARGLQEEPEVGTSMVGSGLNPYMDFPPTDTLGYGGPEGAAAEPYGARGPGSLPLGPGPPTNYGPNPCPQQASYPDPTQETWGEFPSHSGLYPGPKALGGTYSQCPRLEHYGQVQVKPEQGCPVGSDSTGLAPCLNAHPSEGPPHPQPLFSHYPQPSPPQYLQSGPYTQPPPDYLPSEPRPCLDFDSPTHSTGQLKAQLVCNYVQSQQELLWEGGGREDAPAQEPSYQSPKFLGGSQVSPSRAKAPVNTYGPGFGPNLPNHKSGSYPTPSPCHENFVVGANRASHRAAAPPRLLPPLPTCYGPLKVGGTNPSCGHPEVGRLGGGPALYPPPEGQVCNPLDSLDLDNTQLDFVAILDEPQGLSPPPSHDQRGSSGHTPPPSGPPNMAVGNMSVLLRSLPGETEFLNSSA
In short: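 C3H10T1/2 cells transiently transfected overnight with GliLuc-BS, pRL-TK Renilla control and human Gli1 (or mouse Gli2 for Gli2 lines), 250 ng/mL each for the Gli plasmids. Cells replated in 96-well plates, then exposed to compound in BME/10% FBS for 24 h at 37 °C. Firefly/Renilla dual-luciferase ratio normalized to DMSO, triplicates. Dose–response IC50 from curve fitting.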

[8] = Half life in CD-1 mouse liver microsomes; assay type: ADME, Microsome
In short: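 CD-1 female mouse liver microsomes at 0.6329 mg/mL protein in 0.1 M potassium phosphate pH 7.4 with EDTA. Compound at 1 µM, reaction started with NADPH regenerating system at 37 °C and sampled at 0, 0.5, 1 and 2 h in triplicate. Quenched with cold acetonitrile containing ketoconazole internal standard and analysed by UPLC-MS SIR. ke taken from log-linear regression, t1/2 = ln2/ke.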

[9] = biological target: Transcription factor Jun (Homo sapiens) (UniProt P05412); test: Inhibition of transcriptional activity of AP1 transfected in mouse C3H10T1/2 cells at 20 uM after 24 hrs by luciferase reporter gene assay; assay type: cell-based; details: C3H 10T1/2
In short: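 AP-1 reporter tested in C3H10T1/2 cells under the same conditions as the Gli1/Gli-Luc assay: 24 h compound exposure and dual-luciferase read-out normalized to DMSO.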

C3H 10T1/2 [10] = test: Inhibition of Hh signal-induced alkaline phosphatase activity in mouse C3H10T1/2 cells at 10 uM after 4 days; assay type: functional, cell-based
[11] = biological target: T1, Zinc finger protein GLI1 (Homo sapiens); test: Inhibition of human Gli1-mediated transcriptional activity in human Rh30 cells at 10 to 20 uM after 24 hrs by luciferase reporter gene assay; assay type: cell-based
In short: (§3)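 Rh30 cells without Gli1 transfection, transfected overnight with GliLuc-BS (500 ng/mL) and pRL-CMV (2.5 ng/mL), then replated in 96-well plates. Compound given in RPMI-1640/10% FBS for 24 h at 37 °C. Firefly luminescence divided by Renilla and normalized to DMSO-treated cells (0% inhibition), triplicates.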

SJRH30 [12] = test: Inhibition of cyclinD1 expression in human Rh30 cells at 10 to 40 uM after 24 hrs by RT-PCR analysis; assay type: functional, cell-based
In short: (§4)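 Rh30 cells in 6-well plates treated with compound or DMSO for 24 h. Total RNA (250 ng) reverse-transcribed after DNase removal, then SYBR Green real-time PCR with primers at 200 nM. Target mRNA normalized to GAPDH and to the DMSO control by the 2^-ΔΔCt method. Duplicate data.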

SJRH30 [13] = test: Inhibition of Bcl2 expression in human Rh30 cells at 10 to 40 uM after 24 hrs by RT-PCR analysis; assay type: functional, cell-based
In short: as §4

SJRH30 [14] = test: Inhibition of Ptch1 expression in human Rh30 cells at 10 to 40 uM after 24 hrs by RT-PCR analysis; assay type: functional, cell-based
In short: as §4

[15] = biological target: T1, Zinc finger protein GLI1 (Homo sapiens); test: Inhibition of human Gli1-mediated transcriptional activity in human Rh30 cells up to 40 uM after 24 hrs by luciferase reporter gene assay; assay type: cell-based
In short: as §3

C3H 10T1/2 [16] = test: Inhibition of Hh signal-induced alkaline phosphatase activity in mouse C3H10T1/2 cells after 4 days; assay type: functional, cell-based; details: C3H 10T1/2, 96 h

Transcription factor Jun (Homo sapiens), sequence (P05412 whole entry): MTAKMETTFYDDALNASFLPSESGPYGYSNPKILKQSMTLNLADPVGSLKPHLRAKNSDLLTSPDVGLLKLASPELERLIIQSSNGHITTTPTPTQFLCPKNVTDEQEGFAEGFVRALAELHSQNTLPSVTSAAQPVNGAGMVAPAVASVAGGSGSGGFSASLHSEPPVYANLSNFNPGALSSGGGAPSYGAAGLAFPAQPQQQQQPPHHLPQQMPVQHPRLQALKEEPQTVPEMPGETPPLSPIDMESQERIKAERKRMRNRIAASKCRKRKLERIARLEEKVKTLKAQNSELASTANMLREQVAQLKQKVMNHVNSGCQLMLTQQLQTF

For `CC(C(=O)NCCc1ccc(O)cc1)c1cccc(C(=O)c2ccccc2)c1` (configuration not stated), the Ratio (Caco-2 [1]) was 0.45, the inhibition [2] was “inactive” and the Activity (SJRH30 [3]) was “Toxic”. For the same molecule, the Activity (BJ) was “Non-toxic”, the Papp (Caco-2 [4]) was 5.8 ×10⁻⁶ cm/s and the Papp (Caco-2 [5]) was 13 ×10⁻⁶ cm/s. The permeability [6] was 92% and the Papp [6] was 60.2 ×10⁻⁶ cm/s.
In the case of `CC(CNC(=O)c1cc2ccccc2[nH]1)c1cccc(C(=O)c2ccccc2)c1` (configuration not stated), the Activity (SJRH30 [3]) is reported as “Toxic”, the Activity (BJ) is reported as “Non-toxic” and the inhibition [7] is reported as “Active”.
With `CC(CNC(=O)c1ccc2[nH]ccc2c1)c1cccc(C(=O)c2ccccc2)c1` (configuration not stated) the Ratio (Caco-2 [1]) was 0.46, the Activity (SJRH30 [3]) was “Toxic” and the Activity (BJ) was “Non-toxic”. The inhibition [7] was “Active”, the Papp (Caco-2 [4]) was 2.7 ×10⁻⁶ cm/s and the Papp (Caco-2 [5]) was 5.8 ×10⁻⁶ cm/s. It also gave a permeability [6] of 47%, a Papp [6] of 52.1 ×10⁻⁶ cm/s and a t1/2 [8] of 0.6 h. For the same molecule, the inhibition [9] was “inactive”.
With `CC(C(=O)Nc1ccc2cc[nH]c2c1)c1cccc(C(=O)c2ccccc2)c1` (configuration not stated) the Ratio (Caco-2 [1]) was 0.31, the inhibition (C3H 10T1/2 [10]) was “inactive” and the Activity (SJRH30 [3]) was “Toxic”. For the same molecule, the Activity (BJ) was “Non-toxic”, the Papp (Caco-2 [4]) was 3.9 ×10⁻⁶ cm/s and the inhibition [11] was “Active”. It also gave a Papp (Caco-2 [5]) of 12.2 ×10⁻⁶ cm/s, a permeability [6] of 75% and a Papp [6] of 77.8 ×10⁻⁶ cm/s. For the same molecule, the t1/2 [8] was 2.8 h and the inhibition [9] was “inactive”.
In the case of `CC(CNC(=O)c1cccc2cc[nH]c12)c1cccc(C(=O)c2ccccc2)c1` (configuration not stated), the inhibition [7] is reported as “Active”.
In the case of `CC(CNC(=O)c1ccc2cc[nH]c2c1)c1cccc(C(=O)c2ccccc2)c1` (configuration not stated), the Activity (SJRH30 [3]) is reported as “Toxic”, the Activity (BJ) is reported as “Non-toxic” and the inhibition [7] is reported as “Active”.
With `CCCN(C(=O)C(C)c1cccc(C(=O)c2ccccc2)c1)c1ccc2cc[nH]c2c1` (configuration not stated) the inhibition (C3H 10T1/2 [10]) was “inactive”, the inhibition (SJRH30 [12]) was “Active” and the inhibition (SJRH30 [13]) was “Active”. For the same molecule, the inhibition [2] was “inactive”, the Activity (SJRH30 [3]) was “Toxic” and the Activity (BJ) was “Non-toxic”. For the same molecule, the inhibition (SJRH30 [14]) was “Active”, the inhibition [11] was “Active” and the permeability [6] was 80%. The Papp [6] was 71.4 ×10⁻⁶ cm/s, the t1/2 [8] was 1.8 h and the inhibition [9] was “inactive”.
With `CC(CNC(=O)Cc1ccc2[nH]ccc2c1)c1cccc(C(=O)c2ccccc2)c1` (configuration not stated) the inhibition [7] was “inactive”.
`CNC(=C[N+](=O)[O-])NCCSCc1ccc(CN(C)C)o1` [RANITIDINE] gave a permeability [6] of 2%.
In the case of `NC(=O)N1c2ccccc2C=Cc2ccccc21` [CARBAMAZEPINE], the permeability [6] is reported as 33%.
In the case of `CC(CNC(=O)c1c[nH]c2ccccc12)c1cccc(C(=O)c2ccccc2)c1` (configuration not stated), the Activity (SJRH30 [3]) is reported as “Toxic”, the Activity (BJ) is reported as “Non-toxic” and the inhibition [7] is reported as “Active”.
With `CC(C(=O)Nc1ccc2[nH]ccc2c1)c1cccc(C(=O)c2ccccc2)c1` (configuration not stated) the Activity (SJRH30 [3]) was “Toxic” and the Activity (BJ) was “Non-toxic”.
For `CCCN(CCc1ccc(O)cc1)C(=O)C(C)c1cccc(C(=O)c2ccccc2)c1` (configuration not stated), the inhibition [15] was “inactive”, the inhibition [2] was “inactive” and the Activity (SJRH30 [3]) was “Toxic”. The Activity (BJ) was “Non-toxic”.
For `CCCN(C(=O)C(C)c1cccc(C(=O)c2ccccc2)c1)c1cccc2[nH]ccc12` (configuration not stated), the Activity (SJRH30 [3]) was “Toxic” and the Activity (BJ) was “Non-toxic”.
With `CCCN(C(=O)C(C)c1cccc(C(=O)c2ccccc2)c1)c1ccc2[nH]ccc2c1` (configuration not stated) the inhibition (C3H 10T1/2 [10]) was “inactive”, the inhibition [2] was “inactive” and the Activity (SJRH30 [3]) was “Toxic”. The Activity (BJ) was “Non-toxic”, the inhibition [11] was “Active” and the t1/2 [8] was 0.8 h. For the same molecule, the inhibition [9] was “inactive”.
In the case of `COc1cc(OC)cc(C(=O)Nc2ccc(Cl)c(-c3nc4cc(N(C)C)ccc4[nH]3)c2)c1`, the IC50 (C3H 10T1/2 [16]) is reported as 100 nM and the inhibition [15] is reported as “inactive”.
In the case of `CC(CNC(=O)c1cccc2[nH]ccc12)c1cccc(C(=O)c2ccccc2)c1` (configuration not stated), the inhibition [7] is reported as “Active”.
